Measurements from different studies.
PIK3CA H1047L: Phosphatidylinositol 4,5-bisphosphate 3-kinase catalytic subunit alpha isoform (PIK3CA, Homo sapiens, UniProt P42336, H1047L)
PIK3CA E542K: Phosphatidylinositol 4,5-bisphosphate 3-kinase catalytic subunit alpha isoform (PIK3CA, Homo sapiens, UniProt P42336, E542K)
PIK3CA E545K: Phosphatidylinositol 4,5-bisphosphate 3-kinase catalytic subunit alpha isoform (PIK3CA, Homo sapiens, UniProt P42336, E545K)
PIK3CA: Phosphatidylinositol 4,5-bisphosphate 3-kinase catalytic subunit alpha isoform (PIK3CA, Homo sapiens, UniProt P42336)

Structure (SMILES) | target | test | conditions | endpoint | result
Cn1nc(C(F)(F)F)cc1-c1cnc(N2CCc3cc(S(=O)(=O)Nc4c(F)cc(Cl)cc4F)cc(N4CCCC4=O)c32)nc1 | PIK3CA H1047L | cell-free assay, competition with immobilised ligand | 1 µM | remaining binding | 94%
Nc1ncnc2occ(-c3ccc(NC(=O)Nc4cc(C(F)(F)F)ccc4F)cc3)c12 | Phosphatidylinositol 4,5-bisphosphate 3-kinase catalytic subunit alpha isoform (PIK3CA, Homo sapiens, UniProt P42336, Q546K) | cell-free assay, inhibitor | 20 µM | remaining signal | 72%
O=C(NC[C@@H]1[C@H]2CN(C(=O)OCc3cc(C(F)(F)F)cc(C(F)(F)F)c3)C[C@@H]12)c1ccc2[nH]nnc2c1 | PIK3CA E542K | cell-free assay, competition with immobilised ligand | 1 µM | remaining binding | 75%
CN(C)c1nccc(-c2cnn3ncccc23)n1 | PIK3CA H1047L | binding | 1 µM | remaining binding | 73%
O=c1nc(-c2ccccn2)sc2ccccc12 | PIK3CA E545K | cell-free assay, competition with immobilised ligand | 1 µM | remaining binding | 65%
C=CC(=O)N(C)CCCCC(=O)N1CCN(c2nc(-c3cnc(N)nc3C(F)F)nc(N3CCOCC3)n2)CC1 | PIK3CA | cell-free assay, TR-FRET | – | kinact/KI | 20300 M⁻¹ s⁻¹
CCCCNc1ncc2c(-c3ccc(F)cc3)nn(C[C@H]3CC[C@H](N)CC3)c2n1 | PIK3CA | target engagement in cells, inhibitor, chemoproteomics | 20 mM | inhibition | 70.8%
Cc1cnn2ncc(-c3ccnc(N(C)C)n3)c2c1 | PIK3CA H1047L | binding | 1 µM | remaining binding | 77%
CCC(=N\O)/C(C)=C/c1ccc(F)cc1 | Phosphatidylinositol 4,5-bisphosphate 3-kinase catalytic subunit alpha isoform (PIK3CA, Homo sapiens, UniProt P42336, M1043I) | cell-free assay, competition with immobilised ligand | 1 µM | remaining binding | 88%
CC(=O)Oc1ccc(-c2coc3c4c(c(CC=C(C)C)c(OC(C)=O)c3c2=O)OC(C)(C)C=C4)cc1OC(C)=O | PIK3CA E542K | enzyme activity, inhibitor, ADP detection | 10 µM | remaining activity | 46.1%
CC(C)CCn1c(SCC(=O)Nc2ccccc2C(F)(F)F)nc2nccnc2c1=O | PIK3CA | enzyme activity, inhibitor | 10 µM | inhibition | < 20%
CN(C)c1nccc(-c2cnc3ncccn23)n1 | Phosphatidylinositol 4,5-bisphosphate 3-kinase catalytic subunit alpha isoform (PIK3CA, Homo sapiens, UniProt P42336, C420R) | binding | 1 µM | remaining binding | 58%
CC(C)=CC(=O)CCCC(=O)N1CCN(c2nc(-c3cnc(N)nc3C(F)F)nc(N3CCOCC3)n2)CC1 | PIK3CA | ligand displacement, TR-FRET | – | kinact/KI | 3210 M⁻¹ s⁻¹
CCCOc1ccc([C@@H]2[C@@H](C(=O)O)[C@H](c3ccc4c(c3)OCO4)CN2CC(=O)Nc2c(CC)cccc2CC)cc1 | Phosphatidylinositol 4,5-bisphosphate 3-kinase catalytic subunit alpha isoform (PIK3CA, Homo sapiens, UniProt P42336, E545A) | cell-free assay, competition with immobilised ligand | 1 µM | remaining binding | 92%
C=CC(=O)N1CCC(C(=O)N(C)CCCC(=O)N2CCN(c3nc(-c4cnc(N)nc4C(F)F)nc(N4CCOCC4)n3)CC2)CC1 | PIK3CA | cell-free assay, TR-FRET | – | kinact/KI | 33600 M⁻¹ s⁻¹
F[C@@H]1CCN(c2nccc(-c3cnn4ncccc34)n2)C1 | PIK3CA | binding | 1 µM | remaining binding | 100%
NS(=O)(=O)c1cc(NC(=O)C2(c3ccccc3Cl)CC2)ccc1Oc1cccc(Cl)c1 | Phosphatidylinositol 4,5-bisphosphate 3-kinase catalytic subunit alpha isoform (PIK3CA, Homo sapiens, UniProt P42336, I800L) | cell-free assay, competition with immobilised ligand | 1 µM | remaining binding | 100%
N[C@@H]1CCN(c2nccc(-c3cnn4ncccc34)n2)C1 | PIK3CA H1047L | binding | 1 µM | remaining binding | 100%
Nc1cnc(N2CCc3cc(S(=O)(=O)Nc4c(F)cc(Cl)cc4F)cc(N4CCCC4=O)c32)nc1 | Phosphatidylinositol 4,5-bisphosphate 3-kinase catalytic subunit alpha isoform (PIK3CA, Homo sapiens, UniProt P42336, H1047Y) | cell-free assay, competition with immobilised ligand | 1 µM | remaining binding | 100%
c1cnn2ncc(-c3ccnc(N4CCC45COC5)n3)c2c1 | PIK3CA E545K | binding | 1 µM | remaining binding | 86%
Cc1ccc(C(=O)Nc2ccc(CN3CCN(C)CC3)c(C(F)(F)F)c2)cc1C#Cc1cnc2cccnn12 | PIK3CA E542K | enzyme activity, inhibitor | 23.5 nM | remaining activity | 96%
